PMC11246720 (Journal of the American Chemical Society, 2023)
Positions count from the first letter of the chain named.

Assays:
[1] = biological target: T1, MAGE-A4 (Homo sapiens, UniProt P43358); assay: MALDI-MS covalent modification of MAGE-A4; assay type: binding
T1 sequence (P43358 1-317): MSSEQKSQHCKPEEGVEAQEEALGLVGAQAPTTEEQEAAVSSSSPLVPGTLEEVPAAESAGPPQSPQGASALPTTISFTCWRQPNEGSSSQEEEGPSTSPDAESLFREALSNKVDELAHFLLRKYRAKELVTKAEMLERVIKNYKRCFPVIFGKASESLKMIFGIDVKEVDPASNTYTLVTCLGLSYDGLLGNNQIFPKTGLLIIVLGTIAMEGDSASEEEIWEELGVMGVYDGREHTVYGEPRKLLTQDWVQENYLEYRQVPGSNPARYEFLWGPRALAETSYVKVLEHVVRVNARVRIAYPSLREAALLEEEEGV
In short: (§1)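 MAGE-A4 wild type or its C80A mutant was incubated with each peptide, and the intact protein was analysed by MALDI-MS for covalent adducts. L-Ala and D-Ala variants of each peptide, in which the dehydroalanines are replaced, were run in parallel.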

[2] = biological target: T2, MAGE-A4 C80A (Homo sapiens, UniProt P43358, C80A); assay: MALDI-MS covalent modification of MAGE-A4 C80A mutant; assay type: binding
T2 sequence (P43358 1-317 C80A): T1 sequence (P43358 1-317) with C80A
In short: as §1

[3] = biological target: T1, MAGE-A4; assay: TR-FRET between AF647-MTP-1 and MAGE-A4; assay type: binding
In short: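 Time-dependent TR-FRET measured displacement of AF647-labelled MTP-1 peptide tracer from MAGE-A4 (and from MAGE-A4 C80A) by covalent peptides. IC50 values were calculated from the resulting TR-FRET curves.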

[4] = biological target: T2, MAGE-A4 C80A; assay: TR-FRET between AF647-MTP-1 and MAGE-A4 C80A; assay type: binding; settings: TR-FRET vs AF647-MTP-1
[5] = biological target: T1, MAGE-A4; assay: Mass dilution TR-FRET assay for kinetic parameters; assay type: binding
[6] = biological target: T3, RAD18-MAGE-A4 complex (Homo sapiens, UniProt P43358); assay: Co-immunoprecipitation of the RAD18-MAGE-A4 complex in cell lysates; settings: 10 μM peptides
T3 sequence (P43358 1-317): T1 sequence (P43358 1-317)
In short: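 Read-out is Western blotting of MAGE-A4 co-immunoprecipitated with RAD18 from cell lysates. Peptides were tested at 10 μM, alongside a peptide included as a negative control.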

**Q.** How did the “covalent modification of MAGE-A4” value [1] turn out when MCP1 was run?
**A.** modify MAGE-A4

**Q.** And the “covalent modification of MAGE-A4 C80A mutant” value [2]?
**A.** did not label

**Q.** And the IC50 ([3]; after 1 hour)?
**A.** 9 nM

**Q.** And the “change in potency over time” value ([3]; time-dependent TR-FRET)?
**A.** small yet significant increases in potency over time

**Q.** And the “IC50 / activity in the presence of MAGE-A4 C80A” value [4]?
**A.** fell in between those of their L- and D-Ala mutants

**Q.** And the Ki [5]?
**A.** 7.3 ± 1.1 nM

**Q.** What about the “inactivation efficiency (kinact/KI)” value [5] of the same substance?
**A.** 8.17e+06 ± 867000 M⁻¹ s⁻¹

**Q.** And the kinact [5]?
**A.** 3.4 ± 0.3 min⁻¹

**Q.** What about the “disruption of MAGE-A4 pulldown with RAD18” value [6] of the same substance?
**A.** able to disrupt MAGE-A4 pulldown
